About 460 (18%) of roughly 2,500 compounds were called active. A selection follows. Values without a mark were called inactive.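 The calls were made as follows: active = mean activation above a cutoff of low control average plus 3 SD from the earlier screen (cut at about 12% in these data); inactive = the rest.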

A short description of this test: compound fluorescence interference without thin filaments, confirmation, artefact control for cardiac RTF calcium sensitizer project, biochemical (AID 504382). Particulars: IANBD fluorescence interference counterscreen, buffer, EC20 Ca2+; at 7.2 µM; active compounds read high; scaled: EC20 calcium 0, EC100 calcium 100. An outline of the steps: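 Doses – one dose of 7.2 µM, 0.7% DMSO · Buffer or medium – MOPS/KCl/MgCl2/EGTA/NTA/DTT buffer, pH 7.2 · Probe or stimulus – Ca2+ fixed at EC20, 0.472 mM · Measured by – fluorescence intensity, excitation 480 nm, emission 540 nm · Read-out – fluorescence interference versus control range · Timing – 15 min compound exposure at 25 °C · Replication – triplicate wells per compound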
(The purpose of a counterscreen is to sort out artefacts and off-target activity.)
For `CC[n+]1ccc(/C=C/c2c[nH]c3ccccc23)cc1`, the fluorescence artifact activation was 59.8% (active).
Under `COCCN1C(=O)/C(=C/c2ccc(N3CCCC3)cc2C)SC1=S` stands 0.17%.
Regarding `CN(N=Nc1ccc([N+](=O)[O-])cc1)c1ccccc1`, the fluorescence artifact activation is 7.25%.
The result for `COCCNC(=O)C(c1ccc(C)o1)N(Cc1ccc(F)cc1)C(=O)Cn1nnc2ccccc21` (stereo not drawn) reads 0.43%; that for `COc1ccc(C2C(C#N)=C(N)SC(N)=C2C#N)cc1OC`, 0.15%; that for `CC1(C)CC(=O)C2=C(C1)OC(N)=C(C#N)[C@@H]2c1ccccc1[N+](=O)[O-]`, 7.58%.
Under `O=C(CO/N=C/c1ccccc1OC(F)F)NCc1cccs1` stands 16.6% (active).
Under `CCOc1ccc(C(=O)NC2CCN(C(=O)Nc3ccccc3OC)CC2)cc1` stands -0.03%; under `COc1ccc(OC)c(/C=C2\N=C(c3ccccc3)OC2=O)c1`, 8.78%; under `Cc1c(N=C2N=C(NC(=O)Nc3ccc(Cl)cc3)c3ccccc32)c(=O)n(-c2ccccc2)n1C`, 20.3% (active).
On to `O=C1C=C(NCc2ccco2)CC(c2ccc(Cl)cc2)C1` (stereo not drawn), for which the fluorescence artifact activation was 0.31%.
Under `CCC1(O)C(=O)OCc2c1cc1n(c2=O)Cc2cc3cc(O)ccc3nc2-1` (stereo not drawn) stands 0.27%.
Under `NC(=O)CC(NC(=O)c1ccc(Br)cc1)c1ccc(N2CCN(c3ccc(F)cc3)CC2)c([N+](=O)[O-])c1` (stereo not drawn) stands 13.7% (active); under `CC(C)(C)OC(=O)N1CCC(Cc2cc(-c3cccnc3)no2)(C(=O)O)CC1`, 3.74%.
Under `CCCCCCCC(=O)Nc1ccc(S(=O)(=O)Nc2nccs2)cc1` stands 12.5% (active); under `N#C/C(=C/c1ccc(N2CCOCC2)o1)C(=O)N1CCOCC1`, 0.41%.
Regarding `COc1ccc(-c2noc(CCC(=O)NCCc3ccccc3)n2)cc1`, the fluorescence artifact activation was 0.2%.
Under `Cc1cc(C)n(-c2ccc([N+](=O)[O-])cc2-c2nn[nH]n2)n1` stands 2.39%; under `O=C(NCc1ccco1)C1Cc2ccccc2CN1C(=O)c1ccco1` (stereo not drawn), 1040% (active).
Take `O=[n+]1c2c(n([O-])c3ccccc31)CCC2`: the fluorescence artifact activation was 8.78%.
The result for `C=CCOc1ccc(/C=C2\SC(=Nc3cccnc3)NC2=O)cc1` reads 0.04%; that for `O=S(=O)(Nc1nc2ccccc2nc1NCCO)c1cccc(Cl)c1`, 57.1% (active); that for `COC(=O)C1=C(O)/C(=C\c2ccc(CNS(=O)(=O)c3ccc(Cl)cc3)o2)N=C1C`, 0.18%.
As to `O=C(Cc1ccccc1)Nc1cccc(-c2nc3ncccc3o2)c1`, the fluorescence artifact activation is 0.02%.
Under `O=C(Nc1ccc(Cl)cn1)C1COc2ccccc2O1` (stereo not drawn) stands 14.7% (active); under `COc1ccc(OC)c(NC(=S)Nc2ccccc2)c1`, -0.01%; under `COc1cc(OC)c(C2N(c3ccc(Cl)c(Cl)c3)C(=O)C3CCCN32)cc1OC` (stereo not drawn), -0.1%.
Under `O=C(COC(=O)c1ccc(S(=O)(=O)N2CCCC2)cc1)NCc1ccco1` stands 0.32%.
The result for `COc1ccc(C(=O)/C=C/c2cn(CC(O)CN3CCN(C)CC3)c3ccccc23)cc1OC` (stereo not drawn) reads 18.9% (active); that for `CCn1cc(/C=C/C(=O)Nc2c(C)nn(Cc3ccccc3C)c2C)cn1`, 0.05%; that for `COc1ccccc1-c1sc2ccccc2c1-c1ccc(Br)nc1`, 0.93%.
With `Cc1ccc(-n2c(C)n[nH]c2=S)cc1`, the fluorescence artifact activation was 1.66%.
For the compound `CCOc1ccc(NC(=O)/C(C#N)=C/c2ccc(N3CCCC3)c(C)c2)cc1`, the fluorescence artifact activation is 0.06%.
In the case of `O=C(Cn1c(C(F)(F)F)nc2ccccc21)NCCN1CCCC1`, the fluorescence artifact activation was 0.11%.
On to `Cc1csc(NS(=O)(=O)c2cccc([N+](=O)[O-])c2)n1`, for which the fluorescence artifact activation is 0.08%.
Turning to `CCN(CC)c1ccc(/C=C(/C#N)C(=O)NCc2ccccc2)o1`, the fluorescence artifact activation was 0.1%.
Regarding `Cc1ccccc1S(=O)(=O)Cc1ccc(C(=O)NCCN(C)Cc2ccccc2)o1`, the fluorescence artifact activation was 11%.
Under `Cc1cc(C)c(C#N)c(Sc2nnnn2-c2ccccc2)n1` stands 11.6%; under `O=C(NCC1CC1)c1cccc2c1C(=O)c1ccc(N3CCCC3)cc1S2(=O)=O`, 69.4% (active); under `CC(=O)Nc1ccc2cc3ccc(NC(C)=O)cc3nc2c1`, 11.6%.
As to `CC1=Nc2ccccc2/C1=C\c1nc(-c2ccc(C(F)(F)F)cc2)oc1O`, the fluorescence artifact activation is -0.02%.
Regarding `CCCCC1OC23CCCCC2C(C#N)(C(=N)O3)C1(C#N)C#N` (stereo not drawn), the fluorescence artifact activation was -0.04%.
Take `COC(=O)c1c(-c2ccc(OC)c(OC)c2)csc1N`: the fluorescence artifact activation is 0%.
`COCCNC(=O)CSc1nc(N)c(NC(=O)c2ccccc2F)c(=O)[nH]1`: the fluorescence artifact activation was 1.87%.
On to `C[C@@H](C(=O)N1CCNCC1)n1cc(CCCN=C(N)N)nn1`, for which the fluorescence artifact activation is 29.3% (active).
The result for `Cn1nc(-c2ccccc2)c(C(=O)Nc2ccc(C(F)(F)F)cc2)c1Cl` reads 5.74%.
`COc1ccc(CNC(=O)c2sc(=S)n(-c3ccccc3)c2N)cc1`: the fluorescence artifact activation was 9.19%.
The result for `CCCCN(Cc1ccccc1)S(=O)(=O)c1ccc2c(c1)n(C)c(=O)c(=O)n2C` reads 0.08%.
For the compound `Cc1ccc(N=Cc2sc(O)c3ccccc23)c(C)c1`, the fluorescence artifact activation is 0.06%.
The result for `O=C(Nc1ccccc1)c1ccc(NCCc2ccccc2)c([N+](=O)[O-])c1` reads 0.33%; that for `CN1CCS/C1=C/C=C1/SC(=S)N(Cc2ccccc2)C1=O`, -0.03%; that for `COC(=O)C1=COC(C)C2CN3CCc4c([nH]c5ccccc45)C3CC12` (stereo not drawn), 1.05%.
The result for `CCN(C(=O)CN1CCCc2cc(C)ccc21)c1c(N)n(Cc2ccccc2)c(=O)[nH]c1=O` reads 0.2%; that for `CCN(CC)c1ccc2cc(-c3nnc(-c4ccccc4)o3)c(=O)oc2c1`, 43.7% (active).
Under `CCc1ccc(C(=O)NNc2ccccc2F)cc1` stands 1.03%; under `Oc1ccc2nnc3c(Br)cnn3c2c1`, 0.07%; under `CS(=O)(=O)N(CC(=O)NCCSCc1ccccc1)c1ccccc1`, 0.13%.
As to `COc1ccc(CCNc2cc(C)[nH]c(=O)c2)cc1OC`, the fluorescence artifact activation is 0.6%.
